MsrA inh = bovine MsrA enzyme inhibitors, primary screen, biochemical, absorbance, HTS | hit rate 0.75% among 360,000 | inhibition, % at 15.5 µM | purified bovine MsrA, absorbance read-out | AID 651718, 2012 | Methionine sulfoxide reductase A (Bos taurus); in the data active = inhibition above about 4.5%
proCasp7 act = procaspase-7 activators, primary screen, counter-screen for procaspase-3 activator project, biochemical, absorbance, HTS, human | hit rate 0.093% among 330,000 | recombinant procaspase-7, Ac-DEVD-pNA absorbance 405 nm; D23A/D198A/D206A triple mutant, cannot self-cleave; scale: DMSO 0, 5 µM enzyme 100 | Caspase-7 (Homo sapiens), P55210 | activation, % at 8.5 µM;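 active = percent activation above the screen-wide mean plus 3 SD, cut at about 25% in these data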
Target sequence (P55210 whole entry D23A/D198A/D206A): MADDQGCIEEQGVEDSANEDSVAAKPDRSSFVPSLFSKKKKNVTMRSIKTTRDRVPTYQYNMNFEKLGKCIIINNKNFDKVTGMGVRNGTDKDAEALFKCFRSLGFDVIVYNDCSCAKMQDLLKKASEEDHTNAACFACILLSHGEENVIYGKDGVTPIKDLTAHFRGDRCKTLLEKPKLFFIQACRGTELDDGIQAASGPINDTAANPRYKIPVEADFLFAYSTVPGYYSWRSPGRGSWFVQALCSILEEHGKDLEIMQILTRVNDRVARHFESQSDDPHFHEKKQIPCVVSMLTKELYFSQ
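Assay system: Uncleavable procaspase-7 mutant enzyme / Input: 2 µM procaspase-7 mutant as dispensed / Dosing: single nominal 8.5 µM compound dose, 0.8% DMSO final / Timing: 1 h enzyme–compound preincubation and 2 h substrate reaction, both 25 °C / Detection: p-Nitroaniline absorbance at 405 nm, read at 0 and 120 min / Replication: singlicate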
A1 inh = caspase 3/7 activation in MEF A1-2A-BIM cells, primary screen, A1 inhibitor project, cell-based, luminescence, HTS; hit rate 0.066% among 330,000; Caspase-Glo 3/7 luminescence, 3 h; percent of clofoctol response, vehicle zero; caspase activation, % (no concentration beside the values);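 active = over half of replicate activation scores above 10%, or exactly half above 10 with the replicate mean above 10; inconclusive = replicate mean below 10 yet half the replicates above 10; inactive = over half of replicates below 10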
proCasp3 act = activators of human procaspase-3 D3A mutant, primary screen, biochemical, absorbance, PC-3 D3A mutant, single concentration | Caspase-3 (Homo sapiens), P42574 | hit rate 0.11% among 330,000 | activation, % at 8.5 µM | recombinant procaspase-3 D3A, Ac-DEVD-pNA absorbance 405 nm;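 active = activation above the mean of all tested compounds plus 3 SD, cut at about 21% in these data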
Target sequence (P42574 whole entry D9A/D28A/D175A): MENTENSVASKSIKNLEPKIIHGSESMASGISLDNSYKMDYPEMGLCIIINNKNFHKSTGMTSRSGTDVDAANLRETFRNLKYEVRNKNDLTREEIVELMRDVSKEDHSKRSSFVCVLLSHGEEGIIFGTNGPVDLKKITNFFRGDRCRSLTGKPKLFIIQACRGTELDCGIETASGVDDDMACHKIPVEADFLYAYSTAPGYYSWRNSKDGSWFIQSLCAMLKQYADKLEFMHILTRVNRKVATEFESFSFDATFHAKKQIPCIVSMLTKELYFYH
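Technique: 405 nm absorbance of p-nitroaniline, reads at 0 and 120 min; Test system: Procaspase-3 D3A mutant; Incubation: 1 h enzyme-compound preincubation, then 2 h substrate reaction, 25 °C; Repeats: singlicate, each compound tested once; Benchmarks: low control DMSO wells, high control DMSO plus 5 µM PC-3 D3A.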
MsrA act = bovine MsrA enzyme activators, primary screen, biochemical, absorbance, HTS; purified bovine MsrA, absorbance read-out; activation, % at 10.6 µM; Methionine sulfoxide reductase A (Bos taurus); hit rate 0.3% among 360,000; in the data active = activation above about 7.5%
MsrA act confirm = bovine MsrA activators, retest, confirmation, biochemical, absorbance, HTS | AID 602270, 2012 | purified bovine MsrA, absorbance read-out | shares compounds with MsrA act | activation, % at 10.6 µM | hit rate 12% among 1,000; in the data active = activation above about 4%;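 also: enzyme coupled to thioredoxin and thioredoxin reductase with NADPH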
A number is an active result; n = inactive; u = inconclusive; x = no result shown; ! = not active in a repeat. Most compounds without a hit are left out; they make up all but 1.2% or so of the library.

SMILES	MsrA inh	proCasp7 act	A1 inh	proCasp3 act	MsrA act	MsrA act confirm
CCOC(=O)C1CCCN(CCCc2ccccc2)C1 (configuration not stated)	n	n	n	n	14!	n
O=C1CN(C(=O)COC(=O)c2ccc([N+](=O)[O-])s2)c2ccccc2N1	x	n	n	n	41	21
O=C(N/N=C/c1ccc(O)c2ncccc12)c1cccc(Br)c1	n	n	n	n	15	n
Cc1nc(SCC(=O)NCc2ccc3c(c2)OCO3)c(C#N)c2c1CCCC2	n	n	n	n	9.2	n
C[C@H]1CN([C@@H](C)CO)C(=O)c2c(c3ccccc3n2C)-c2ccccc2CO[C@H]1CN(C)C(=O)Nc1cccc(F)c1	n	x	x	x	x	x
COc1ccccc1CNC(=O)CCCn1nc(C)c2c(C)n(-c3ccccc3)nc2c1=O	n	n	n	n	12	n
CC(C)[C@H](NC(=O)c1ccccc1)C(=O)N1CCC[C@H]1C(=O)NCc1ccccc1	n	x	x	x	x	x
O=c1[nH]cccc1-c1nc2ccccc2n1Cc1ccc(F)cc1	n	n	n	n	15	n
C(=N\Nc1nc(N2CCOCC2)nc(N2CCOCC2)n1)/c1ccncc1	n	n	n	n	n	x
CC(=O)Nc1nc(-c2ccc(Cl)cc2)nc(C)c1C(C)=O	n	n	n	n	8.9	n
CCCCNC(=O)CN(Cc1ccco1)S(=O)(=O)c1ccc(C(C)=O)cc1	n	n	x	n	11	n
C[C@@H]1CN([C@@H](C)CO)C(=O)CCCn2cc(nn2)CO[C@H]1CN(C)C(=O)Nc1ccc2c(c1)OCO2	n	x	x	x	x	x
Cc1noc(C)c1S(=O)(=O)N1CCCc2nc(-c3ccc(Br)cc3)ccc21	n	x	x	x	x	x
Cc1ccc(CC2C(=O)N(c3ncccn3)C(=O)C2C)cc1 (configuration not stated)	n	n	n	n	20	n
O=C(COC(=O)c1ccc([N+](=O)[O-])s1)c1ccc[nH]1	n	n	n	n	27	9.5
Cc1ccc(C(=O)NC(=S)NNC(=O)CC#N)cc1	n	n	n	n	7.8	4.1
Cc1ccc(C)c(NC(=O)CN(C)C(=O)CC2OC(=O)c3ccccc32)c1 (configuration not stated)	n	n	n	n	n	x
CCN(Cc1ccccc1)C(c1ccccn1)c1nnnn1C1CCCCC1 (configuration not stated)	n	n	n	n	n	x
CCCCC(=O)NNC(=S)NC(=O)c1cccc([N+](=O)[O-])c1	n	n	n	n	11	n
CCCCCCCC[n+]1cccc(C(=O)N(CC)CC)c1	n	n	n	n	18	n
O=C(NCC1COc2ccccc2O1)C1CCC(CNc2c(N3CCCCC3)c(=O)c2=O)CC1 (configuration not stated)	n	n	n	n	8.9	n
Cc1ccc(C(=O)NC2CCCCN(C)C2=O)c(C)c1 (configuration not stated)	n	x	x	x	x	x
CC(/C=N/Nc1nc(N2CCCCC2)nc(N2CCCCC2)n1)=C\c1ccccc1	n	n	n	n	n	x
COc1ccccc1Cc1c(C2CCCCC2)nc2c(C)cc(Br)cn12	n	x	x	x	x	x
COc1cc(SC)ccc1C(=O)OCC(=O)NC(=O)NC(C)C	n	n	n	n	7.9	n
SMILES	MsrA inh	proCasp7 act	A1 inh	proCasp3 act	MsrA act	MsrA act confirm
O=C(COC(=O)c1ccc([N+](=O)[O-])s1)NC(=O)NCc1ccccc1	n	n	n	n	15	n
N#Cc1c(NC2CCCCC2)nc(-c2ccco2)c2c1CCCC2	x	n	n	n	n	x
Cc1cc(N2CCN(C(=O)OC(C)(C)C)C[C@@H]2C)ccc1N1CCS(=O)(=O)CC1	n	x	x	x	x	x
C=CCn1c(CCCNC(=O)C(C)(C)C)nc2ccccc21	n	n	n	n	n	x
CS(=O)c1ccc(-n2c(=O)n(Cc3ccccc3)c(=O)c3[nH]cnc32)cc1 (configuration not stated)	n	n	n	n	n	x
CCN(CC)c1ccc(/C=N/Nc2nc(C)cc(C)n2)cc1	n	n	n	n	n	x
Cc1ccc(S(=O)(=O)N2CCN(C(=O)COC(=O)COc3ccccc3)CC2)cc1	n	n	n	n	9.9	n
CCCCC(=O)NNC(=S)NC(=O)c1ccc([N+](=O)[O-])cc1	n	n	n	n	7.8	4.5
CCc1cc2c(=O)n(CCC(C)C)c(=S)[nH]c2s1	n	n	n	n	15	n
CC1(C(=O)NS(=O)(=O)c2ccccc2C(F)(F)F)CCN1C(=O)CCc1ccccc1 (configuration not stated)	n	x	x	x	n	x
CCC(=O)N1Cc2cc(C(=O)NCC(F)(F)F)nc(-c3cccc(-c4cncnc4)c3)c2[C@@H]1CCO	n	x	x	x	8.2	n
Cc1[nH]c(-c2ccc(F)cc2)cc1C(=O)N1CCN(c2ccc(Cl)cc2)CC1	n	x	n	x	8.3	n
COCc1[nH]nc2c1C(c1ccccc1)N(Cc1ccccc1)C2=O (configuration not stated)	n	x	x	x	x	x
COC(=O)[C@]12C[C@H](CC(=O)N3CCSCC3)C(=O)N(Cc3ccccc3)C1=C[C@H](C(C)(C)C)O[C@@H]2C	n	x	x	x	x	x
OC(COc1ccc2ccccc2c1)Cn1ccnc1 (configuration not stated)	n	n	n	n	8.1	n
CCCc1c(Cc2cccc(F)c2)ncn1CCc1ccccc1OC	n	x	x	x	x	x
O=C(COC(=O)c1ccc([N+](=O)[O-])s1)NCc1ccc(F)cc1	n	n	n	n	26	22
CCc1ccc(C2CC(c3ccccc3Cl)Nc3nc(N)nn32)cc1 (configuration not stated)	n	n	n	n	9.4	n
Cc1ccc2nc(CN(C)C(=O)[C@@H](Cc3ccccc3)NC(=O)[C@H]3O[C@@H](n4cnc(C(N)=O)n4)[C@H](O)[C@@H]3O)[nH]c2c1	n	x	x	x	x	x
Cn1c(=NC(=O)c2ccc(S(=O)(=O)N3CCCc4ccccc43)cc2)sc2cc(S(C)(=O)=O)ccc21	n	n	n	n	n	x
CCN=C1NC(c2ccccc2C(F)(F)F)C(C(=O)OC)=C(C)N1Cc1ccc(C(F)(F)F)cc1 (configuration not stated)	n	x	x	x	x	x
c1cc2c3c(cccc3c1)NC1(CCCC1)N2	n	x	x	x	n	x
S=C(NCc1ccccc1)N1CCc2ccccc2C1	n	n	n	n	9.5	n
C[C@H](CO)N1C[C@H](C)[C@@H](CN(C)C(=O)Nc2cc(F)ccc2F)Oc2ncc(-c3cccc(F)c3)cc2C1=O	n	x	x	x	n	x

Bioassay records as filed in PubChem.
